Mdm2 ligase inh: Mdm2 E3 ligase (human) inhibition | Q00987 | cell-based MDM2 ubiquitination luciferase reporter, 2 h; 0 = plate control, 100 = twice control, blank-subtracted | signal enhancement, % at 5 µM | hit rate 0.11% among 210,000 | AID 1230;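 active = signal enhancement of 30% or more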;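 note: luminescence tracks abundance of the self-degrading MDM2-luciferase fusion protein; higher signal means inhibition of MDM2 E3 ligase activity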
Target sequence (Q00987 whole entry, looked up, the tested form may be a part): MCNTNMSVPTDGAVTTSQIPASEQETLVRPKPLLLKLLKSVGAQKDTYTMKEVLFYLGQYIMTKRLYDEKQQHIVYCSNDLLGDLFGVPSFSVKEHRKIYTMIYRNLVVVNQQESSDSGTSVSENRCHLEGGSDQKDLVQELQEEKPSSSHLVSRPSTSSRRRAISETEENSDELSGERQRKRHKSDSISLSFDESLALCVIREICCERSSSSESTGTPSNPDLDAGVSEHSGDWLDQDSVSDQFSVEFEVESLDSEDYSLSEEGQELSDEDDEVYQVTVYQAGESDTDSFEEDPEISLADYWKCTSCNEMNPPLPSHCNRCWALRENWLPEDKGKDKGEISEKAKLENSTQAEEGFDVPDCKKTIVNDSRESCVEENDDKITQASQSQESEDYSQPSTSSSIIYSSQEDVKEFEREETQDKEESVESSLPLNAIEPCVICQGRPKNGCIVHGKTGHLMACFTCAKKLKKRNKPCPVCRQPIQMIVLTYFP
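test system = mammalian cells stably expressing self-ubiquitinating, self-degrading MDM2 E3–luciferase fusion | quantity = 2000 cells/well | incubation = cell settling 4 h, compound treatment 2 h, both 37 °C | signal = luminescence with SteadyLite reagent, 15 min at room temperature | evaluation = % enhancement relative to plate controls after blank subtraction | benchmarks = plate controls and plate blanks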
p97 inhibitor: blocks human p97 ATPase activity; hit rate 0.42% among 220,000; recombinant p97 ATPase, Kinase-Glo ATP luminescence, 3 h; inhibition, % at 8 µM; P55072; in the data active = inhibition above about 15%
ROMK mod: human ROMK K+ channel modulation, primary screen. P48048. Tet-inducible ROMK, thallium flux fluorescence; actives lie on both sides. B-score at 10 µM. hit rate 2% among 130,000. AID 1918;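 active = signal ratio slope over the read window, or its plate-corrected B-score, at least 3 SD from the plate mean, either direction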;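 note: B-score of the F/F0 ratio slope over 7 to 12 s after thallium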
KCC2 mod: modulators of human KCC2 chloride dependent transport; hit rate 2.2% among 190,000; AID 1456; KCC2 cells, thallium flux FluoZin-2 fluorescence; B-score of Tl+ flux slope (higher = more flux/activation; lower = inhibition) at 10 µM;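 active = thallium flux slope and its plate-corrected score both differing from the plate sample mean at a set confidence after two filtering rounds, in either direction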;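 note: slope of fluorescence scaled to starting intensity during 10 to 20 s after thallium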
PKD1 inh: blocks activity of human protein kinase D1 | hit rate 0.056% among 200,000 | inhibition, % (test concentration not listed) | Q15139 | PKD1 kinase fluorescence polarization assay; in the data active = inhibition above about 50%
DTT redox prof: compounds producing H2O2 with reducing agent – biochemical, NIH compound library profiling, artefact control for MLSCN library redox annotation, primary screen | DTT-dependent redox cycling H2O2, phenol red/HRP absorbance; 100% = 100 µM peroxide control, 0% = buffer | AID 878 | hit rate 0.03% among 200,000 | activation, % at 10 µM;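 active = activation of at least 50% relative to the plate's high and low controls in the primary single-dose screen; inactive = activation below 50%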;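 note: compound incubated with DTT at 0.8 mM final as the reducing agent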
ROMK hit retest: retested hit modulating human ROMK potassium channel; ROMK thallium flux, fluorescence ratio; active compounds read low; shares compounds with ROMK mod; hit rate 54% among 3,000; AID 1917; normalized thallium flux (F/F0 slope) at 10 µM;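 active = Flux at 10 µM at least 3 SD below or above vehicle control mean in one or both replicates; inconclusive = no clear call, values can overlap the other calls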
Of the large screens only hits and unclear results are named; the others gave an inactive call (follow-up assays come after a bar, where shown). In the library only some 3.4% were active in any assay of this set; here they are far more common.

CC(=O)C1=C(c2ccc(Br)cc2)C(=O)c2ccccc2C1=O	ROMK mod -4.7 (no result: Mdm2 ligase inh) | ROMK hit retest 0.052
Nc1nc(SCC(=O)NC2CCCc3ccccc32)n[nH]1 (stereo not given)	none
Cc1ccccc1C=Nc1ccccc1C(N)=O	ROMK mod 2.8 | ROMK hit retest inactive
Cc1cccc(N2CCN(C(=O)C3CCN(S(=O)(=O)N4CCOCC4)CC3)CC2)c1C	none
CCSc1nnc(NC(=O)C(C)(C(F)(F)F)C(F)(F)F)s1	none (no result: KCC2 mod)
CCN(CC)C(=O)CC(c1ccccc1)c1ccco1 (stereo not given)	none (no result: ROMK mod) | ROMK hit retest inactive
CN(Cc1ccccc1)C(=O)COC(=O)c1ccc2ccccc2n1	none
COc1ccc(OC)c(N(CC(=O)Nc2ccc3c(c2)OCO3)S(=O)(=O)c2ccccc2)c1	ROMK mod -2.8 | ROMK hit retest inactive
O=C(O)C1CCCN1C(=O)c1cncc(Br)c1 (stereo not given)	none (no result: ROMK mod, KCC2 mod)
CCO[C@@H]1OC(C(=O)NC2CC2)=C[C@H](C2CC2)[C@H]1CCCO	none (no result: p97 inhibitor, ROMK mod, PKD1 inh, DTT redox prof)
Cc1scc(-c2n[nH]c(=S)n2Cc2ccccc2)c1C	none (no result: ROMK mod)
COc1ccc(-c2nnn(CC(=O)N(CC(=O)NC3CCCC3)Cc3ccco3)n2)cc1OC	none
CCn1c(=O)c(C)nn2c3ccccc3nc12	none (no result: ROMK mod) | ROMK hit retest inactive
Cc1cc(-c2csc(NC(=O)c3cc4ccccc4o3)n2)c(C)n1C	none (no result: ROMK mod) | ROMK hit retest inconclusive
Cc1cc(Nc2nc3ccccc3nc2Cl)n(-c2ccccc2)n1	none (no result: KCC2 mod)
COc1ccc(C2=CC(=O)OC3(CCCCC3)O2)cc1	ROMK mod -2.4 | ROMK hit retest 0.062
CC(=O)Cc1nsc(NC(=O)c2ccc(-c3cc(Cl)ccc3Cl)o2)n1	ROMK mod 3.8 | ROMK hit retest inactive
Cc1ccc(C=Nc2ccccc2C(N)=O)cc1	none
Cc1ccc(NC(=O)CCN2CCN(C/C=C/c3ccccc3)CC2)cc1C	ROMK mod -3.1 (no result: KCC2 mod) | ROMK hit retest 0.048
CC1(C)Cc2nc(NC3CCCCC3)c(C#N)cc2CO1	ROMK mod -2.5 | ROMK hit retest inactive
COc1cccc(/C=N/NC(=O)c2cnccn2)c1O	none (no result: ROMK mod, PKD1 inh, DTT redox prof)
O=C1CC(c2ccc(Cl)c(Cl)c2)CC(O)=C1C=NCCN1CCNCC1 (stereo not given)	none (no result: ROMK mod) | ROMK hit retest 0.057
CCOC(=O)N1CCN(C(=O)COc2cccc3c2CCN(Cc2cccc(C)c2)C3=O)CC1	none (no result: ROMK mod) | ROMK hit retest 0.064
CCN(CC)S(=O)(=O)c1ccc(N2CCOCC2)c(NC(=O)C23CC4CC(CC(Cl)(C4)C2)C3)c1	ROMK mod -3.5 | ROMK hit retest 0.061
C=CCSC1=C(C#N)C(c2ccccc2Cl)CC(=O)N1 (stereo not given)	none (no result: ROMK mod, KCC2 mod)
C=CCn1c(SCc2c(C)noc2C)nc2cc(C(=O)O)ccc2c1=O	ROMK mod 6 | ROMK hit retest inconclusive
CN(Cc1ccccc1NC(=O)c1ccc(S(=O)(=O)N(C)C)cc1)C1CCCCC1	none
COc1ccc(OC)c(/C=N/NC(=O)C(=O)N2CCCC2)c1	none
COC(Cc1n[nH]c(=S)n1-c1ccccc1)OC	none (no result: ROMK mod) | ROMK hit retest inactive
COC(=O)C(=N/Nc1ccccc1C(=O)OC)/C(C)=N/O	none (no result: PKD1 inh, DTT redox prof)
COC(=O)c1ccccc1NC(=O)NC1CCC(C)CC1 (stereo not given)	none (no result: KCC2 mod)
O=C(O)c1ccc(NC2=Nc3cccc4cccc2c34)cc1	none (no result: PKD1 inh, DTT redox prof)
CCc1ccc(-c2nc(CSCC(=O)N3CCN(c4ncccn4)CC3)c(C)o2)cc1	none (no result: ROMK mod, KCC2 mod) | ROMK hit retest 0.064
CN(/N=C/c1cccnc1)c1cnn(-c2ccc(F)c(Cl)c2)c(=O)c1Cl	ROMK mod 1.7 | ROMK hit retest inactive
O=C(Nc1ccc(S(=O)(=O)Nc2ccc(F)cc2)cc1)c1ccc(CN2CCOCC2)cc1	ROMK mod -3.4 | ROMK hit retest inconclusive
Nc1nc(NCc2ccc(Cl)cc2)nc(NCCO)c1[N+](=O)[O-]	none (no result: ROMK mod, PKD1 inh, DTT redox prof) | ROMK hit retest inactive
CCOC(=O)c1ccc2nc(NC(=O)c3cccs3)sc2c1	none (no result: ROMK mod) | ROMK hit retest inactive
O=C(N[C@@H](Cc1ccccc1)C(=O)O)c1ccc(C(F)(F)F)cc1	none (no result: Mdm2 ligase inh, ROMK mod)
Nc1c(C=C2C=CC(=O)C=C2)c(=O)nc2snc(SCc3ccccc3)n12	none (no result: ROMK mod, KCC2 mod, PKD1 inh, DTT redox prof) | ROMK hit retest inconclusive
O=C(CCc1ccccc1)N1CCN(c2ccc([N+](=O)[O-])cc2)CC1	ROMK mod -3.6 | ROMK hit retest 0.063
COc1ccc(C(=O)O)cc1S(=O)(=O)NCCCN1CCCC1=O	none
Cc1cccc(C(=O)NNC(=O)c2cccc(C)c2)c1	none
CCN(CC)CCCn1c(=S)[nH]c2ccccc2c1=O	none (no result: ROMK mod)
O=S(=O)(Nc1cc(Sc2ncn[nH]2)c(O)c2ccccc12)c1ccccc1	p97 inhibitor 29, ROMK mod -4.3 | ROMK hit retest 0.046
COc1cccc(NC=C2C(=O)OC3(CCCCC3)OC2=O)c1	none
Cc1nn(Cc2ccccc2)c2c1C(c1ccc(Cl)cc1)C(C#N)=C(N)O2 (stereo not given)	ROMK mod -2.9 | ROMK hit retest 0.059
CCOc1cc(CNCCCN2CCOCC2)cc(Br)c1OCc1ccccc1Cl	ROMK mod -1.6 | ROMK hit retest inconclusive
COC(=O)c1ccc(NC(=O)c2sc3nc(-c4ccccc4)cn3c2C)cc1	none (no result: ROMK mod) | ROMK hit retest inconclusive
Cc1ccccc1CN1CCc2c(OCC(=O)N3CCCc4ccccc43)cccc2C1=O	none | ROMK hit retest inactive
CCO[C@H]1OC(C(=O)N2CCOCC2)=C[C@@H](c2ccccc2)[C@@H]1CCCO	none (no result: Mdm2 ligase inh, ROMK mod)
CCOC(=O)CSc1ncnc2c1cnn2-c1ccccc1	none (no result: KCC2 mod)
Cc1cc(/C=N/NC(N)=O)c(C)n1-c1ccc(F)cc1	ROMK mod 2.9 | ROMK hit retest inconclusive
COc1ccccc1C(=O)NCCNC(=O)c1ccco1	none | ROMK hit retest inactive
CCC(C)(C)C1CCc2c(sc(NC(=O)c3ccccc3C(=O)O)c2C#N)C1 (stereo not given)	none (no result: ROMK mod, PKD1 inh, DTT redox prof) | ROMK hit retest 0.11
COCCNC(=O)Cn1cc(S(=O)(=O)N2CCN(c3ccccc3F)CC2)c2ccccc2c1=O	ROMK mod -2.3 | ROMK hit retest inactive
CCOC(=O)C1CCCN(c2nc3ccccc3nc2C(C#N)C(=O)OC(C)COC)C1 (stereo not given)	none | ROMK hit retest inactive
Cn1c2ccccc2c2c(C(=O)NCCCN3CCCC3=O)cn(C3CCCCC3)c(=O)c21	none (no result: KCC2 mod)
COc1cc(OC)cc(C(=O)Nc2ccc(NC(=O)c3ccco3)c(Cl)c2)c1	none
O=C1CNC(=O)N1CC(=O)N1CCCc2ccccc21	none (no result: ROMK mod)
COc1cc(/C=N/NC(=O)C(=O)/C=C2\NC(C)(C)Cc3ccccc32)ccc1O	ROMK mod 2.2 (no result: PKD1 inh, DTT redox prof) | ROMK hit retest inactive
O=C(CCCOc1ccccc1)Nc1nc2ccccc2[nH]1	none
O=C(CCl)c1ccc2c(c1)CCN2C(=O)C1CC1	ROMK mod -2.8 | ROMK hit retest 0.064
